Drawing on ChEMBL document CHEMBL1130202, “Biologically active heteroarotinoids exhibiting anticancer activity and decreased toxicity” (J Med Chem, 1997), this text covers Activity, Total dose and Mortality for 4 compounds.

Calls of active or inactive are those of the source. No cut-off for these calls is given here.

Data set [1] is filed under the species Mus musculus. The data set can be described thus: Effect of compound on serum triglycerides levels in mice at mid dose 2 on day 8. It counts as functional. In a few lines:
(§1)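 Male B6D2F1 mice were gavaged daily with compound in corn oil at low, mid 1, mid 2 or high dose. Serum triglycerides and circulating white blood cells were measured on the stated day (8, 29, 36, 65). Values are group mean ± SD expressed as % relative to corn-oil vehicle, with significance at p ≤ 0.05.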

Data set [2] is filed under the species Mus musculus. The data set can be described thus: Avoiding pressure on limbs in mice at mid dose 1 with Hypervitaminosis 0/16. The note with it: Limb. The class given is functional, organism-based.
For data set [3], the species on record is Mus musculus. The data set can be described thus: Enlarged lymph in gross pathological observations in mice with hypervitaminosis A at mid dose 2 with gross observations/total number of mice in group; 1/16. The class given is functional, organism-based.
Data set [4] is filed under the species Mus musculus. Briefly: Effect of compound on white blood cells levels in mice at low dose on day 8. It counts as functional. The method in brief: as §1
Data set [5] is filed under the species Mus musculus. The data set can be described thus: Enlarged spleen in Gross pathological observations in mice with hypervitaminosis A at low dose with gross observations/total number of mice in group; 3/16. It counts as functional, organism-based.
The species entered for data set [6] is Mus musculus. The data set can be described thus: Enlarged lymph in gross pathological observations in mice with hypervitaminosis A at mid dose 2 with gross observations/total number of mice in group; 8/16. The class given is functional, organism-based.
Data set [7] is filed under the species Mus musculus. Briefly: Effect of compound on white blood cells levels in mice at low dose on day 65. The class given is functional. In a few lines: as §1
Data set [8] is filed under the species Mus musculus. The data set can be described thus: Enlarged lymph in gross pathological observations in mice with hypervitaminosis A at mid dose 1 with gross observations/total number of mice in group; 6/16. The class given is functional, organism-based.
The species named for data set [9] is Mus musculus. The data set can be described thus: Effect of compound on thymus to body weight ratios in mice at high dose on day 65; all the animals died by day 65. The class given is functional, organism-based. In a few lines:
(§2)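 Male B6D2F1 mice were dosed daily by gavage in corn oil, with TTNPB given at 0.1–0.8 or 0.01/0.05 mg/kg/day. Thymus-to-body weight ratio (×1000) was taken at necropsy on day 65 against vehicle 1, or on day 25 for the 0.01/0.05 groups against vehicle 2. Mean ± SD of 4–8 animals, reported as % difference from vehicle.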

The species named for data set [10] is Mus musculus. The data set can be described thus: Effect of compound on serum Alkaline phosphatase levels in mice at mid dose 1 on day 36. It counts as functional. In a few lines:
(§3)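 Male B6D2F1 mice dosed daily by oral gavage in corn oil at low, mid 1, mid 2 or high dose. Blood sampled on set days (8, 29, 36, 65) for clinical chemistry, serum alkaline phosphatase and triglycerides. Group mean ± SD reported as % relative to vehicle 1; significance p < 0.05 versus corn oil vehicle.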

The species named for data set [11] is Mus musculus. The data set can be described thus: Fracture incidence in mouse at low dose; 2/8.
The species entered for data set [12] is Mus musculus. The data set can be described thus: Effect of compound on Spleen to body weight ratios in mice at high dose on day 65; all the animals died by day 65. The class given is functional, organism-based. In a few lines:
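Male B6D2F1 mice dosed daily by gavage with compound in corn oil; vehicle 1 (corn oil) controls run to termination on day 65. Low, mid 1, mid 2 and high dose groups, with dosage increases partway through the study. Organ-to-body weight ratios (×1000) taken at necropsy on day 65, reported as mean ± SD for 4 to 8 animals and as % difference from vehicle.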

For data set [13], the species on record is Mus musculus. The data set can be described thus: Effect of compound on white blood cells levels in mice at mid dose 2 on day 8. The class given is functional. In a few lines:
as §1

Data set [14] is filed under the species Mus musculus. The data set can be described thus: Fracture incidence in mouse at mid dose 2; 6/7.
For data set [15], the species on record is Mus musculus. The data set can be described thus: Effect of compound on serum Alkaline phosphatase levels in mice at mid dose 2 on day 29. It counts as functional. In a few lines:
as §3

For data set [16], the species on record is Mus musculus. The data set can be described thus: Compound toxicity determined by total dose to termination (day 25/65) in mid dose 1. The class given is functional. In a few lines:
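Male B6D2F1 mice given daily oral gavage in corn oil; dosages increased during the study (day 30 or day 51 depending on compound). Cumulative dose in mg/kg administered up to termination (day 65, or day 25 for TTNPB 0.01/0.05 mg/kg/day groups).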

Data set [17] deals with Mus musculus. Briefly: Alopecia observed at 0.1 mg/kg/day dose in mice with hypervitaminosis; 10/16. The class given is functional, organism-based.
Data set [18] concerns Mus musculus. The data set can be described thus: Enlarged lymph in gross pathological observations with hypervitaminosis A in mice at 0.05 mg/kg/day dose with gross observations/total number of animals in group; 8/8. The class given is functional, organism-based.
Data set [19] is described as follows: Mortality rate in mice at 0.05 mg/kg/day. The class given is ADME, organism-based. The note with it: mouse, in vivo. The method in brief: (§4)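 Male B6D2F1 mice given compound daily by gavage in corn oil at the stated dose levels, with corn oil vehicle controls. Deaths counted as animals found dead or sacrificed moribund, with day(s) of death recorded. Heteroarotinoid groups ran to day 65 and low-dose reference groups to day 25.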

The subject of data set [20] is Mus musculus. Briefly: Effect of compound on thymus to body weight ratios in mice at 0.2 mg/kg/day dose; all the animals died by day 65. It counts as functional, organism-based. In a few lines: as §2
For data set [21], the system named is Mus musculus. Briefly: Effect of compound on thymus to body weight ratios in mice at 0.1 mg/kg/day dose; all the animals died by day 65. It counts as functional, organism-based. The method in brief:
as §2

In data set [22] the test system is Mus musculus. Briefly: Effect of compound on adrenal to body weight ratios in mice at 0.01 mg/kg/day dose; measured on day 25.
For data set [23], the system named is Mus musculus. The data set can be described thus: Effect of compound on right testicle to body weight ratios in mice at 0.4 mg/kg/day dose on day 65; dead on day 65. It counts as functional, organism-based.
The subject of data set [24] is Mus musculus. The data set can be described thus: Enlarged lymph in gross pathological observations with hypervitaminosis A in mice at 0.2 mg/kg/day dose with gross observations/total number of animals in group; 16/16. The class given is functional, organism-based.
The test system of data set [25] is Mus musculus. The data set can be described thus: Skin scaling at 0.1 mg/kg/day in mice with hypervitaminosis; 14/16. It counts as functional, organism-based.
The subject of data set [26] is Mus musculus. Briefly: Enlarged spleen in Gross pathological observations with hypervitaminosis A in mice at 0.4 mg/kg/day dose with gross observations/total number of animals in group; 0/16. It counts as functional, organism-based.
Data set [27] deals with Mus musculus. The data set can be described thus: Effect of compound on Spleen to body weight ratios in mice at 0.01 mg/kg/day dose; all the animals died by day 65. The class given is functional, organism-based.
Data set [28] relates to Mus musculus. Briefly: Alopecia observed at 0.2 mg/kg/day dose with hypervitaminosis; 10/16. It counts as functional, organism-based.
Data set [29] has as its system Mus musculus. Briefly: Effect of compound on Spleen to body weight ratios in mice at 0.05 mg/kg/day dose; measured on day 25.
Data set [30] relates to Mus musculus. The data set can be described thus: Alopecia observed at 0.4 mg/kg/day dose in mice with hypervitaminosis; 8/16. The class given is functional, organism-based.
Data set [31] concerns Mus musculus. The data set can be described thus: Fracture incidents in mouse at 0.01 mg/kg/day; 1/7.
For data set [32], the system named is Mus musculus. Briefly: Effect of compound on right testicle to body weight ratios in mice at 0.4 mg/kg/day dose on day 65. It counts as functional, organism-based.
Data set [33] is described as follows: Mortality rate in mice at 0.1 mg/kg/day; range (12-24). It counts as ADME, organism-based. Particulars: mouse, in vivo. In a few lines:
as §4

Data set [34] has as its system Mus musculus. The data set can be described thus: Effect of compound on thymus to body weight ratios in mice at 0.4 mg/kg/day dose; all the animals died by day 65. It counts as functional, organism-based. The method in brief:
as §2

The species entered for data set [35] is Mus musculus. The data set can be described thus: Alopecia in mice observed at mid dose 1 with Hypervitaminosis; 1/16. The class given is functional, organism-based.
Data set [36] is filed under the species Mus musculus. The data set can be described thus: Enlarged lymph in gross pathological observations in mice with hypervitaminosis A at mid dose 1 with gross observations/total number of mice in group; 0/16. The class given is functional, organism-based.
Data set [37] is filed under the species Mus musculus. The data set can be described thus: Alopecia in mice observed at mid dose 2 with Hypervitaminosis; 1/16. It counts as functional, organism-based.
The species named for data set [38] is Mus musculus. Briefly: Fracture incidence in mouse at high dose; 2/8.
The species entered for data set [39] is Mus musculus. The data set can be described thus: Fracture incidence in mouse at mid dose 2; 0/8.
The species entered for data set [40] is Mus musculus. Briefly: Avoiding pressure on limbs in mice at high dose with Hypervitaminosis; 0/16. Particulars: Limb. It counts as functional, organism-based.

For `CC(/C=C/C=C(\C)c1ccc2c(c1)C(C)(C)CCO2)=C\C(=O)O`, the Activity in data set [1] was found to be 112.3; in data set [4], 4.84. The outcome in [2] and in data set [3] was inactive.
Regarding `C/C(=C\c1ccc(C(=O)O)cc1)c1ccc2c(c1)C(C)(C)CCO2`, in [5], the result was inactive. For the same compound, the Activity result in data set [6] is “Weak activity”; in data set [7], 4.27; in data set [8], “Weak activity”; in data set [9], “Toxic”; in data set [10] it was 81.5; in data set [11], “Weak activity”. Further, the Activity result was “Toxic” in data set [12], 5.26 in [13] and 106.3 in [15]. In addition, in data set [14], the result was Active. In addition, in [16], the Total dose stood at 294.2 mg/kg.
Take `C/C(=C\c1ccc(C(=O)O)cc1)c1ccc2c(c1)C(C)(C)CCC2(C)C`: the Activity result in [17] is “Weak activity”; in data set [20], “Toxic”; in data set [21] it was “Toxic”; in data set [22], “Toxic”; in data set [23], “Toxic”; in data set [27] it was “Toxic”. For the same compound, the Activity entry in data set [28] is “Weak activity”; in data set [29] it was “Toxic”; in [30], “Weak activity”; in [32], “Toxic”; in data set [34], “Toxic”. For the same compound, the result in data set [18], in data set [24] and in data set [25] was Active. Besides, the Mortality in [19] was 3 day of death; in [33], 7 day of death. Further, the outcome in data set [26] and in data set [31] was inactive.
With `CC(/C=C/C=C(\C)c1ccc2c(c1)C(C)(C)CCS2)=C\C(=O)O`, the result in data set [35], in data set [36], in [37], in data set [39] and in data set [40] was inactive. In addition, in data set [38], the Activity result is “Weak activity”.
